HSF1 inhib: HSF1 inhibition; NIH3T3-HGL HSE-luciferase, MG132-induced, luminescence 8 h; hits give low values; activity change, negative = inhibition, % at 7.5 µM (by protocol); hit rate 0.77% among 300,000;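 active means more than half of replicate wells show activity change below -50%, luminescence cut by over half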;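 further: luciferase reports HSF-1 transcriptional activity via heat shock element; 0% = median of DMSO wells and -100% = zero luminescence signal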
HSF1 activator: increases HSF-1 driven luciferase reporter signal; activation, % at 9 µM; hit rate 1.7% among 300,000; NIH3T3-HGL HSF-1 luciferase reporter, MG132, 8 h; 100% = twice DMSO control signal;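 active means mean replicate activation of at least 50% with a set share of replicates each reaching 50%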;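 further: 0% = median of the neutral control wells and 100% = twice that signal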
HSP90 inh: inhibitors of HSP90 luciferase refolding in rabbit reticulocyte lysate; luciferase refolding luminescence, 3 h; inhibition, % at 5.6 µM; hit rate 0.91% among 290,000; AID 1789;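 active means inhibition above the screen-wide mean plus 3 SD, computed separately per campaign, cut at about 16% in these data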;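 further: 0% = DMSO wells and 100% = 60 µM geldanamycin wells; inhibitors lower the luminescence because luciferase stays unfolded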
HKDC1 inh: HKDC1 (human) hexokinase inhibition; recombinant HKDC1, G6PDH/diaphorase resazurin coupled fluorescence; hit rate 0.16% among 340,000; AID 493160; Q2TB90; inhibition, % at 20 µM;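 active means inhibition above about 35% when tested at 20 µM, limit read from the data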;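 further: plate controls were DMSO wells with enzyme for no effect and DMSO wells lacking enzyme for full effect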
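Test system: recombinant HKDC1 (HK5) hexokinase enzyme, produced in-house / Doses: 20 µM test compound, 1% DMSO / Timing: 90 min, room temperature / Detection: G6PDH/diaphorase-coupled fluorescence, 1 mM NADP, 100 µM resazurin, 525/613 nm / Control set: DMSO wells with and without enzyme mix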
Hsp70 act: Hsp70 transcriptional activation, primary screen; HeLa Hsp70 promoter luciferase reporter, luminescence; scaled: vehicle 0, proteasome-inhibitor control 100%; activation, % at 10 µM; hit rate 0.04% among 200,000; AID 1203;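 active means activation above the mean across all tested compounds plus 3 SD, cutoff set per campaign, cut at about 5.5% in these data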;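 further: 100% = MG132 at 30 µM as the positive control and 0% = DMSO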
TbHK1 inh: T. brucei hexokinase 1 inhibition; recombinant TbHK1, G6PDH-coupled NADH A340; hit rate 0.11% among 220,000; AID 1430; inhibition, % at 10 µM;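 active means inhibition of 50% or more in the single-dose primary screen; inactive means inhibition below 50%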
HSP90 inh confirm: HSP90 inhibition, confirmation assay | shares compounds with HSP90 inh | rabbit reticulocyte lysate, luciferase refolding luminescence, 3 h | inhibition, % at 5.9 µM | hit rate 64% among 2,300; in the data active means inhibition above about 18%;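 further: 0% = vehicle wells and 100% = reference inhibitor wells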
FLuc counter: counter-screen for HSP90 inhibitors: inhibitors of firefly luciferase; shares compounds with HSP90 inh; purified native firefly luciferase, luminescence; inhibition, % at 5.9 µM; hit rate 48% among 2,300; AID 1847;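 active means inhibition above the mean inhibition of all tested sample wells plus 3 SD, cut at about 10% in these data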;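 further: 0% = DMSO with luciferase and 100% = wells lacking luciferase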
Target sequence (P08659 whole entry, looked up): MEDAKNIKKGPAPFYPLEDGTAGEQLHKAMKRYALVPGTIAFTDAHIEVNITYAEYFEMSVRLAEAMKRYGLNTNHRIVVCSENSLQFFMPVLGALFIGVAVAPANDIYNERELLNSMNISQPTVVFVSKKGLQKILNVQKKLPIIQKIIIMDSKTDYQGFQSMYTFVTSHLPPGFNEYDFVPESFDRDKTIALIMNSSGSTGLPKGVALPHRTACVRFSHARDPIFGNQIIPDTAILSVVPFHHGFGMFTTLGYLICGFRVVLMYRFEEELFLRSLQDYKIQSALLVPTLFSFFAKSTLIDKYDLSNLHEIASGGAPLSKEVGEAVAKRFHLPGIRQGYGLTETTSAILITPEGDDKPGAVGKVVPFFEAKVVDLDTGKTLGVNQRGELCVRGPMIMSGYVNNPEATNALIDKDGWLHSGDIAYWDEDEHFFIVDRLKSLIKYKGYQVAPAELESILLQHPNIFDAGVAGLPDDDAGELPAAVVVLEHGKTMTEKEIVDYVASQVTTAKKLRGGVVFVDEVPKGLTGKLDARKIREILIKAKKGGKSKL
An asterisk follows results filed as active; . = no result shown. This is a sample that favours compounds with a hit; in the whole collection about 3.1% have one here.

SMILES	HSF1 inhib	HSF1 activator	HSP90 inh	HKDC1 inh	Hsp70 act	TbHK1 inh	HSP90 inh confirm	FLuc counter
Cc1ccc(S(=O)(=O)N(CCCc2c(C)nc[nH]c2=O)c2ccccc2)cc1	.	.	.	-8	.	.	.	.
COc1cc(/C=N/NC(=Nc2ccc(C)cc2)c2nc3ccccc3s2)ccc1O	-73*	-76	57*	4	0	-31	57*	49*
O=C(N/N=C/c1ccccc1)c1n[nH]c2c1CCCC2	18	41	5	-9	0	-4	.	.
O=c1nc(N/N=C/C=C/c2ccccc2)cn[nH]1	-2	2	23*	-4	.	-30	78*	65*
Cc1ccoc1C(=O)Nc1ccc2ccccc2c1	11	32	24*	7	.	.	56*	47*
N#CC(C#N)=C1NC2(CCCCC2)Cc2ccccc21	1	2	2	1	.	-29	.	.
CCOC(=O)c1c(C)[nH]c(C2=NNC(=NC3CC3)SC2)c1C	-2	-1	55*	-77	0	-10	84*	75*
CC1=NOC(=O)/C1=C\c1ccc(-c2ccc(Cl)c(C(=O)O)c2)o1	-4	-8	2	-2	0	-11	.	.
CCC(C)c1ccc2oc(-c3ccc(NC(=O)Cn4cnc5c(=O)n(C)c(=O)n(C)c54)cc3)nc2c1 (configuration not stated)	-20	-14	26*	2	0	-31	27*	18*
COc1cccc(N/C=C/C(=O)c2ccc(C)cc2)c1	3	10	19*	3	.	.	34*	28*
O/N=C/c1cc(Br)cc(Br)c1OCc1ccccc1	4	9	2	0	-1	-2	.	.
COc1cc(C2Nc3ccccc3C(=O)N2c2ccc3c(c2)OCCO3)ccc1OCC(C)C (configuration not stated)	20	48	45*	0	0	-14	4	-10
COc1ccc(/C=N/Nc2nnc(C)n2N)cc1OC	27	43	19*	5	0	-16	1	-7
CCCCC1CCC(C(=O)N(C)CC(=O)Nc2cccc(OC)c2)CC1 (configuration not stated)	.	.	.	-2	.	.	.	.
CCOC(=O)c1sc(NC(=O)Nc2ccccc2F)nc1C	-74*	-80	37*	-5	0	0	76*	71*
C=CCOc1c(Br)cc(/C=N/Nc2ccc(C(=O)O)cc2)cc1OCC	-53*	-53	20*	6	1	-21	24*	10*
O=C(NNS(=O)(=O)c1ccc(F)cc1)C1CC(c2cccnc2)=NO1 (configuration not stated)	-2	4	21*	-14	0	-1	3	0
c1ccc2nc(-c3nc4ccccc4o3)ccc2c1	-14	-20	32*	-1	0	-34	81*	76*
Cc1ccccc1Oc1cc(NC(=O)CCCn2nc(C)c([N+](=O)[O-])c2C)cc([N+](=O)[O-])c1	10	29	-2	0	0	14	.	.
Cc1cc(C)c(-c2c(N)cc(Br)cc2Br)c(N)c1	.	.	.	13	.	.	.	.
Cc1ccc(C)c2[nH]c(=O)c(CCNC(=O)c3cc4ccccc4o3)cc12	-2	3	-1	2	0	-3	.	.
COc1cc(/C=N/Nc2ccc(Cl)c(C(=O)O)c2)ccc1OC(=O)c1ccco1	-4	-3	32*	5	0	-20	71*	-18
Cc1ccn2cc(-c3ccc(Br)cc3)nc2c1	-5	11	40*	-6	.	-5	60*	62*
COc1ccc2nc(NC(=O)c3ccccc3C(=O)O)sc2c1	0	2	-2	0	.	.	.	.
COc1ccccc1C(=O)NC(=O)CSc1ccc(C)c(C)c1	.	.	.	11	.	.	.	.
SMILES	HSF1 inhib	HSF1 activator	HSP90 inh	HKDC1 inh	Hsp70 act	TbHK1 inh	HSP90 inh confirm	FLuc counter
O=S(=O)(c1ccccc1)N1N=C(c2ccc(Br)cc2)CC1c1ccco1 (configuration not stated)	8	-12	-1	-2	.	.	.	.
COc1ccc(C(=O)N[C@H](C(=O)NC2CCCCC2)C(C)C)cc1	.	.	.	-8	.	.	.	.
CN(C(=O)COC(=O)C1CSC2(C)CCC(=O)N12)c1ccccc1 (configuration not stated)	-6	-6	.	-4	.	.	.	.
CC(=O)Nc1c(-c2ccccc2)c2cc(Br)ccc2[nH]c1=O	-3	4	2	-2	.	.	.	.
N#Cc1cc[n+](CC(=O)c2ccc(NC(=O)c3ccccc3)cc2)cc1	8	4	21*	18	.	-10	-1	-9
Cc1nc(NC(=O)CSc2nc(N)cc(N)n2)sc1C	18	41	-3	-2	.	.	.	.
CC(=O)c1c(C)[nH]c(C(=O)Nc2nc(C)cs2)c1C	21	7	51*	-2	0	-19	77*	66*
Cc1cc(=O)[nH]c(SCc2nc3ccccc3s2)n1	19	-3	-5	3	0	1	.	.
NC(=O)c1ccc(C(F)(F)F)n(Cc2ccc(Cl)cc2)c1=O	3	22	-1	4	0	0	.	.
COc1cccc2c1C(=O)c1ccc3ccccc3c1C2=O	16	13	26*	14	0	25	-1	-24
O=C(Cn1nnc(-c2cccs2)n1)NCc1ccccc1	4	12	56*	-7	0	-4	-3	-9
O=C1c2ccccc2CCCC12N=NCC2c1cccc2ccccc12 (configuration not stated)	-3	-7	0	-3	0	-3	.	.
COc1ccc(NC(=O)C2CCN(c3nc(-c4ccc(OC)cc4)no3)CC2)cc1	-9	-17	0	-3	.	.	.	.
CCc1ccc(OCc2ccc(C(=O)O)o2)cc1	-8	-15	96*	-3	.	.	94*	68*
Cc1cc(C)n(-c2ccc(NC(=O)C3CCCCN3C(=O)c3ccc(C)s3)cc2)n1 (configuration not stated)	5	7	-3	-2	.	.	.	.
N#CC(C#N)=c1ccc2c(c1)NC1(CCCCC1)N=2	1	8	52*	13	0	-18	7	1
O=C(CCCCCNC(=O)N1CCn2c1nc1ccccc12)NCCc1ccccc1	0	4	-1	-3	.	.	.	.
NC(=O)Cc1ncc(C(F)(F)F)cc1Cl	-2	0	25*	-12	0	-7	-1	-5
COc1ccc(OC)c(N(CC(=O)N2CCN(Cc3ccccc3)CC2)S(C)(=O)=O)c1	-6	-13	20*	-8	.	.	-1	-6
